Results published in article PMC2887059 (Journal of Medicinal Chemistry, 2010).

Columns and labels:
[1] = system: NF-κB activation induced by TNF-α; experiment: NF-κB activation through TNF-α stimulation; type: cell-based
[2] = system: 92 targets (cloned human or rodent receptors, ion channels, and transporters); experiment: NIMH-PDSP receptor, ion channel and transporter panel; type: binding; details: of 92 targets screened, 10 μM
[3] = system: IL-2 production by Jurkat T-cells; experiment: IL-2 production by Jurkat T-cells; type: cell-based; details: Homo sapiens, read-out: IC50, production of IL-2
Procedure, shortened: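 Jurkat T cells were stimulated either with CD3/CD28 or with PMA/ionomycin in the presence of test compound. IL-2 production was measured and an IC50 derived.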

IKK-β = details: concentrations up to 8 μM; cited from earlier work
[4] = Plasma protein binding, mouse plasma; type: in vitro ADME
PKC-β = details: concentrations up to 8 μM; cited from earlier work
Raf = experiment: KINOMEscan; type: binding; details: 10 μM
[5] = system: NF-κB reporter gene activation (other pathways); experiment: NF-κB reporter gene activation by agonists of other NF-κB activation pathways; type: cell-based
[6] = Metabolic stability in mouse hepatic microsomes; type: in vitro ADME; details: 1 h
TLK1 = target: T1, TLK1 (Homo sapiens, UniProt Q9UKI8); experiment: KINOMEscan; type: binding; details: 10 μM
T1 sequence (Q9UKI8 1-766): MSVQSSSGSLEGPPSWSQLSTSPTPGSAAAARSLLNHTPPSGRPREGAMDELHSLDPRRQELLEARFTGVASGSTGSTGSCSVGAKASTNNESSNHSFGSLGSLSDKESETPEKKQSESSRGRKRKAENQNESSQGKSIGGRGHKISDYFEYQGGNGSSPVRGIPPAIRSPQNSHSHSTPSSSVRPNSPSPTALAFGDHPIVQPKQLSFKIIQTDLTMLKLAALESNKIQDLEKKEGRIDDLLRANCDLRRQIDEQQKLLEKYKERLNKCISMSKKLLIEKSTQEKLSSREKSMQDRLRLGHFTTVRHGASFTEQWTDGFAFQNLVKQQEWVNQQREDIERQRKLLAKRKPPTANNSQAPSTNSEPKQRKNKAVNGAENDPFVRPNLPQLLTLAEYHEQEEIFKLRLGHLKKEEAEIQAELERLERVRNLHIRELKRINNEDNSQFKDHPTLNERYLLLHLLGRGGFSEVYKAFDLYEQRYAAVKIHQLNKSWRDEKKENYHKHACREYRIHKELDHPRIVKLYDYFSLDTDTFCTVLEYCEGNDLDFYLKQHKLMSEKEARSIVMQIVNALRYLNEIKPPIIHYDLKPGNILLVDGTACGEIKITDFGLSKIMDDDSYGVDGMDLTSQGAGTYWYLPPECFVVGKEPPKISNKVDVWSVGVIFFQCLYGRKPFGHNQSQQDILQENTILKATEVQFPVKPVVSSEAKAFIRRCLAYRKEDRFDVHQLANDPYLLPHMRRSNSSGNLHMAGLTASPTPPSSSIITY

JAK2 = JAK2 (Homo sapiens, UniProt O60674); experiment: KINOMEscan; type: binding; details: 10 μM
[7] = Metabolic stability in human hepatic microsomes; type: in vitro ADME; details: 1 h
[8] = Plasma stability, mouse plasma; type: in vitro ADME; details: mouse plasma/PBS; compound at 40 μM, 3 h
[9] = system: IL-8 production in HEK293 cells; experiment: IL-8 production induced by PKC activators in HEK293 cells; type: cell-based; details: Homo sapiens, HEK293, read-out: IC50, IL-8 production
[10] = In vivo dose-exposure profiling, single ip dose in male mice; details: 50 mg/kg ip, t = 3 h
PKC-θ = details: concentrations up to 8 μM; cited from earlier work
353 protein kinases = experiment: KINOMEscan broad kinome screen; type: binding; details: of 353 protein kinases surveyed, 10 μM
murine B-lymphocytes = experiment: Anti-IgM-stimulated proliferation of murine B-lymphocytes; type: cell-based; details: Mus musculus, read-out: IC50, proliferation of B-lymphocytes
[11] = Plasma protein binding, human plasma; type: in vitro ADME
[12] = Plasma stability, human plasma; type: in vitro ADME; details: human plasma/PBS; compound at 40 μM, 3 h
[13] = system: NF-κB activation (HEK293-NF-κB-Luc cells, PMA/ionomycin); type: cell-based, human; details: HEK293 NF-κB-luciferase reporter; for fold drop in activity relative to 1a: versus 1a

Chain of JAK2 (O60674 whole entry): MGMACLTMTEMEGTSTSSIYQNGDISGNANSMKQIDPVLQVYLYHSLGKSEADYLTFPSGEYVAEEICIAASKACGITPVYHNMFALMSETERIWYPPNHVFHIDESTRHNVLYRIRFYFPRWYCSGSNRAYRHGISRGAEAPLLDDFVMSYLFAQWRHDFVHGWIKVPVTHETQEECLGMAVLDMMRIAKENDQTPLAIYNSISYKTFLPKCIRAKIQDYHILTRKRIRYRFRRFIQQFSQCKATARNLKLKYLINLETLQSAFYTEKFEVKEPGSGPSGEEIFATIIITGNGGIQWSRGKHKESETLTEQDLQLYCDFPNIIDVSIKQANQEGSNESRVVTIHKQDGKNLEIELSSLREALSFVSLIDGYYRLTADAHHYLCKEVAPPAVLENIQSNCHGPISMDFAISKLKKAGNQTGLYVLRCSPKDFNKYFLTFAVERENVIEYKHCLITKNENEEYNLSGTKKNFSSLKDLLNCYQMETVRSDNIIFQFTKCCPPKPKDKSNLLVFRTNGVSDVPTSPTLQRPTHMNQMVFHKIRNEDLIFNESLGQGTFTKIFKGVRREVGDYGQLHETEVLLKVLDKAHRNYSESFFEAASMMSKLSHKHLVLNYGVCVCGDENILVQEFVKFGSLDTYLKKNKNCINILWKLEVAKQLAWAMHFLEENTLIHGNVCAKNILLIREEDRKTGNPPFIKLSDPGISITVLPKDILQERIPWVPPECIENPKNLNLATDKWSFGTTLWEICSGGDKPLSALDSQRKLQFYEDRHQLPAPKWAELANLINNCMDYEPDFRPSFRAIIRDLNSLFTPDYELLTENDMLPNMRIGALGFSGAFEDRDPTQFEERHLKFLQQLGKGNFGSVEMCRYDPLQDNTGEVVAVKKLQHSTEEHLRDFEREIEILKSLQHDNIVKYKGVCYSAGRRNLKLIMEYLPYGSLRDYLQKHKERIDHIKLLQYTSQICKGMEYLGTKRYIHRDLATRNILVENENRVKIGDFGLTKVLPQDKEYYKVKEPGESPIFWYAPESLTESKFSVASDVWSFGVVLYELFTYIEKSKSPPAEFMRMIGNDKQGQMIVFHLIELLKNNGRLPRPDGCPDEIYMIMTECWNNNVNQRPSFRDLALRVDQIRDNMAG

## Cc1cc2nc(NCCCO)n(CC(=O)c3cc(C(C)(C)C)c(O)c(C(C)(C)C)c3)c2cc1C [Compound 1a, 1-(3,5-di-tert-butyl-4-hydroxyphenyl)-2-(2-((3-hydroxypropyl)amino)-5,6-dimethyl-1H-benzo[d]imidazol-1-yl)ethanone]
[1]
  inhibition of NF-κB activation through TNF-α stimulation: did not inhibit
[2]
  number of targets with greater than 50% inhibition: eight
[3]
  IC50: < 5000 nM
IKK-β
  suppression of IKK-β: failed to suppress
[4]; 1 μM
  plasma protein binding (% bound) mouse 1 μM: 99.8 % bound
[4]; 10 μM
  plasma protein binding (% bound) mouse 10 μM: 99.9 % bound
PKC-β
  suppression of PKC-β: failed to suppress
Raf
  % inhibition of Raf: 57 % inhibition
[5]
  inhibition of NF-κB reporter gene activation by agonists of the other NF-κB activation pathways: failing to inhibit
[6]; 1 μM
  microsome stability (% remaining) mouse 1 μM: 0.5 % remaining
[6]; 10 μM
  microsome stability (% remaining) mouse 10 μM: 19 % remaining
TLK1
  % inhibition of TLK1: 70 % inhibition
JAK2
  % inhibition of JAK2: 53 % inhibition
[7]; 1 μM
  microsome stability (% remaining) human 1 μM: 26 % remaining
[7]; 10 μM
  microsome stability (% remaining) human 10 μM: 55 % remaining
[8]
  plasma stability (% remaining) mouse: 100/100 % remaining
[9]
  IC50: < 100 nM
[10]
  observed tolerability of the cohort: clear signs of morbidity
PKC-θ
  suppression of PKC-θ: failed to suppress
353 protein kinases
  number of kinases inhibited by more than 50%: three
Murine B-lymphocytes
  IC50: ~2000 nM
[11]; 1 μM
  plasma protein binding (% bound) human 1 μM: 99.9 % bound
[11]; 10 μM
  plasma protein binding (% bound) human 10 μM: 99.8 % bound
[12]
  plasma stability (% remaining) human: 100/100 % remaining

## CC(C)(C)c1cc(C(=O)Cn2c(NCCCO)nc3cc(Br)ccc32)cc(C(C)(C)C)c1O [Compound 1b]
[13]
  fold drop in activity relative to 1a: 40−80 fold

## CC(C)(C)c1cc(C(=O)Cn2c(NCCCO)nc3cc([N+](=O)[O-])ccc32)cc(C(C)(C)C)c1O [Compound 1e]
[13]
  fold drop in activity relative to 1a: 20 fold

## Cc1cc2nc(N3CCC(O)CC3)n(CC(=O)c3cc(C(C)(C)C)c(O)c(C(C)(C)C)c3)c2cc1C [Compound 1k]
[13]
  NF-κB inhibitory activity (in words): abolish activity

## Cc1cc2nc(NCCCO)n(CC(=O)c3cc(C(C)(C)C)cc(C(C)(C)C)c3)c2cc1C [Compound 1l]
[13]
  NF-κB inhibitory activity (in words): retained complete activity

## Cc1cc2nc(NCCCO)n(CC(=O)c3cccc(C(C)(C)C)c3)c2cc1C [Compound 1m]
[13]
  NF-κB inhibitory activity (in words): completely inactive

## Cc1cc2nc(NCCCO)n(CC(=O)c3cccc(OC(C)(C)C)c3)c2cc1C [Compound 1n]
[13]
  NF-κB inhibitory activity (in words): completely inactive

## Cc1cc2nc(NCCCN=[N+]=[N-])n(CC(=O)c3cc(C(C)(C)C)c(O)c(C(C)(C)C)c3)c2cc1C [Compound 1o]
[13]
  fold drop in activity relative to 1a: ≤ 6 fold

## C#CCCCCC(=O)OCCCNc1nc2cc(C)c(C)cc2n1CC(=O)c1cc(C(C)(C)C)c(O)c(C(C)(C)C)c1 [Compound 1p]
[13]
  fold drop in activity relative to 1a: ≤ 6 fold

## Cc1c(C(C)(C)C)cc(O)cc1C(C)(C)C [Compound 9, 3,5-Di-t-butyl-4-methylphenol, reference compound]
[13]
  NF-κB inhibitory activity (in words): inactive

## Cc1cc(Cc2cc(C)cc(C(C)(C)C)c2O)c(O)c(C(C)(C)C)c1 [Compound 10, 6,6′-methylenebis-(2-tert-butyl-4-methylphenol), reference compound]
[13]
  NF-κB inhibitory activity (in words): inactive

## CC(C)(C)c1cc(C(=O)Cn2c(NCCCO)nc3ccc(Br)cc32)cc(C(C)(C)C)c1O [Compound 17b]
[13]
  fold drop in activity relative to 1a: 40−80 fold

## CC(C)(C)c1cc(C(=O)Cn2c(NCCCO)nc3ccc([N+](=O)[O-])cc32)cc(C(C)(C)C)c1O [Compound 17e]
[13]
  NF-κB inhibitory activity (in words): inactive

## Cc1cc2ncn(CC(=O)c3cc(C(C)(C)C)c(O)c(C(C)(C)C)c3)c2cc1C [Compound 18]
[13]
  NF-κB inhibitory activity (in words): significant loss of activity

## Cc1cc2[nH]c(=O)n(CC(=O)c3cc(C(C)(C)C)c(O)c(C(C)(C)C)c3)c2cc1C [Compound 19]
[13]
  NF-κB inhibitory activity (in words): essentially equipotent to 1a

## CN[C@@H]1C[C@H]2O[C@@](C)([C@@H]1OC)n1c3ccccc3c3c4c(c5c6ccccc6n2c5c31)C(=O)NC4 [staurosporine, reference compound]
IKK-β
  suppression of IKK-β: potent inhibition
PKC-θ
  suppression of PKC-θ: potent inhibition
